The source made the active and inactive calls. The calls are words filed in the database; no cut-off is given here.
What was measured:
[1] = Cytotoxicity against mouse RAW264 cells assessed as cell survival at 5 uM relative to control; format: toxicity; settings: read-out: Survival
[2] = Inhibition of RANKL-stimulated osteoclastogenesis in mouse RAW264 cells assessed as reduction in TRAP activity after 4 days in presence of RANKL; format: functional, cell-based
In short: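 Murine RAW264 cells differentiated with RANKL (50 ng/mL) for 4 days, with or without compound at a range of concentrations. TRAP activity was read as absorbance at 405 nm, and the IC50 was taken from inhibition of RANKL-induced TRAP up-regulation. Cytotoxicity toward RAW264 cells was also checked.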

RAW264 [3] = test: Inhibition of RANKL-stimulated osteoclastogenesis in mouse RAW264 cells assessed reduction in TRAP-positive multinucleated cells at 10 uM after 4 days in presence of RANKL by TRAP-staining based microscopic analysis; format: functional, cell-based
In short: (§1)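 RAW264 cells were treated with RANKL (50 ng/mL) plus compound at 10 or 20 μM, or without compound, for 4 days. They were then stained with TRAP-staining solution, which stains positive cells red. TRAP-positive multinuclear cells (≥3 nuclei) were counted by microscopy.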

RAW264 [4] = test: Inhibition of RANKL-stimulated osteoclastogenesis in mouse RAW264 cells assessed reduction in TRAP-positive multinucleated cells at 20 uM after 4 days in presence of RANKL by TRAP-staining based microscopic analysis; format: functional, cell-based; in short: as §1

Compound	viability at 5 µM [1]	IC50 [2]	inhibition (RAW264 [3])	inhibition (RAW264 [4])
C[C@]12CC(=O)[C@@H](O)[C@](C)(CO)[C@@H]1CC[C@@]1(C)c3cocc3CC[C@H]21 [SPONGIADIOL]	97%	> 50 µM	–	–
C[C@]12CCC[C@](C)(C(=O)O)[C@@H]1CC[C@@]1(C)C3=C(CC[C@H]21)C(=O)N(CCc1ccccc1)C3	100%	13 µM	Active	–
C[C@]12CCC[C@](C)(C(=O)O)[C@@H]1CC[C@@]1(C)C3=C(CC[C@H]21)CNC3=O	100%	> 50 µM	–	–
CC(C)CN1CC2=C(C1=O)[C@]1(C)CC[C@@H]3[C@](C)(CCC[C@]3(C)C(=O)O)[C@H]1CC2	100%	> 50 µM	–	–
CC(C)CN1CC2=C(CC[C@@H]3[C@@]4(C)CCC[C@](C)(C(=O)O)[C@@H]4CC[C@@]23C)C1=O	100%	> 50 µM	–	–
C[C@]12CCC[C@](C)(C(=O)O)[C@@H]1CC[C@@]1(C)C3=C(CC[C@H]21)CN(CCc1ccccc1)C3=O	97%	> 50 µM	–	–
C[C@]12C[C@@H](O)C(=O)[C@](C)(CO)[C@@H]1CC[C@@]1(C)c3cocc3CC[C@H]21 [ISOSPONGIADIOL]	96%	> 50 µM	–	–
CO[C@H]1O[C@@H](OC)C2=C1CC[C@@H]1[C@@]3(C)CCC[C@](C)(C(=O)O)[C@@H]3CC[C@@]21C	98%	> 50 µM	–	–
C[C@]12CCC[C@](C)(C(=O)O)[C@@H]1CC[C@@]1(C)c3cocc3CC[C@H]21	100%	> 50 µM	–	–
CC(C)CCN1CC2=C(CC[C@@H]3[C@@]4(C)CCC[C@](C)(C(=O)O)[C@@H]4CC[C@@]23C)C1=O	87%	18 µM	–	Active
CC(C)CCN1CC2=C(C1=O)[C@]1(C)CC[C@@H]3[C@](C)(CCC[C@]3(C)C(=O)O)[C@H]1CC2	100%	> 50 µM	–	–
